From ChEMBL document CHEMBL1139340, “Synthesis, radiosynthesis, and biological evaluation of carbon-11 and fluorine-18 labeled reboxetine analogues: potential positron emission tomography radioligands for in vivo imaging of the norepinephrine transporter” (J Med Chem, 2009)

Legend:
[1] = Ratio of drug uptake in thalamus to caudate of anesthetized rhesus monkey at 15 to 20 mCi pretreated with 0.125 mg/kg desipramine by microPET; assay type: ADME, organism-based, Macaca mulatta; parameters: dose 0.125 mg/kg; conditions: in vivo
Method in brief: (§1)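 Anesthetized adult male rhesus monkeys imaged on a microPET P4 system after injection of 15–20 mCi of the 11C-labeled radioligand. Desipramine was given 40 min before radiotracer injection. Emission data were collected continuously for 125 min and binned. ROIs were drawn manually on anatomical landmarks in the reconstructed images. The ratio of region-of-interest to caudate uptake was taken from time-activity curves at 85 min postinjection.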

[2] = Ratio of drug uptake in midbrain to caudate of anesthetized rhesus monkey at 15 to 20 mCi after 85 mins postinjection by microPET; assay type: ADME, organism-based, Macaca mulatta; conditions: in vivo
Method in brief: (§2)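 Anesthetized adult male rhesus monkeys given 15–20 mCi of the ¹¹C tracer, alone or after desipramine (0.125 or 0.25 mg/kg) 40 min beforehand. MicroPET emission collected continuously for 125 min and binned. ROIs drawn manually on anatomical landmarks to give time-activity curves. Region-to-caudate uptake ratio taken at 85 min postinjection.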

[3] = Ratio of drug uptake in cerebellum to caudate of anesthetized rhesus monkey at 15 to 20 mCi pretreated with 0.125 mg/kg desipramine by microPET; assay type: ADME, organism-based, Macaca mulatta; parameters: dose 0.125 mg/kg; conditions: in vivo; method in brief: as §1
[4] = Ratio of drug uptake in pons to caudate of awaken rhesus monkey at 15 to 20 mCi after by PET method; assay type: ADME, Macaca mulatta; conditions: in vivo
Method in brief: (§3)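 Awake rhesus monkeys imaged on a high-resolution research tomograph (HRRT) for 120 min after radioligand injection; images coregistered with composite MRI to define regions; time-activity curves generated and highest ratio of regional uptake to caudate uptake taken.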

[5] = Ratio of drug uptake in pons to caudate of anesthetized rhesus monkey at 15 to 20 mCi after 85 mins postinjection by microPET; assay type: ADME, organism-based, Macaca mulatta; conditions: in vivo
Method in brief: (§4)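 Anesthetized adult male rhesus monkeys scanned on a microPET P4 after 15–20 mCi of the 11C radioligand; emission collected continuously for 125 min, binned, time-activity curves from manually drawn anatomical ROIs; regional uptake divided by caudate uptake (caudate as NET-poor reference) at 85 min postinjection, at baseline.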

[6] = Ratio of drug uptake in thalamus to caudate of anesthetized rhesus monkey at 15 to 20 mCi after 85 mins postinjection by microPET; assay type: ADME, organism-based, Macaca mulatta; conditions: in vivo; method in brief: as §4
[7] = Ratio of drug uptake in pons to caudate of anesthetized rhesus monkey at 15 to 20 mCi pretreated with 0.125 mg/kg desipramine by microPET; assay type: ADME, organism-based, Macaca mulatta; parameters: dose 0.125 mg/kg; conditions: in vivo; method in brief: as §1
[8] = Ratio of drug uptake in midbrain to caudate of awaken rhesus monkey at 15 to 20 mCi after by PET method; assay type: ADME, Macaca mulatta; conditions: in vivo; method in brief: as §3
[9] = Ratio of drug uptake in cerebellum to caudate of awaken rhesus monkey at 15 to 20 mCi after by PET method; assay type: ADME, tissue-based, Macaca mulatta; conditions: in vivo
Method in brief: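 Awake rhesus monkeys imaged on a high-resolution research tomograph for 120 min after injection of the ¹¹C tracer. Images coregistered with composite MRI to define regions of interest. Highest cerebellum-to-caudate uptake ratio read from the time-activity curves.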

[10] = Ratio of drug uptake in cerebellum to caudate of anesthetized rhesus monkey at 15 to 20 mCi after 85 mins postinjection by microPET; assay type: ADME, organism-based, Macaca mulatta; conditions: in vivo; method in brief: as §2
[11] = Ratio of drug uptake in thalamus to caudate of awaken rhesus monkey at 15 to 20 mCi after by PET method; assay type: ADME, Macaca mulatta; conditions: in vivo; method in brief: as §3
[12] = Ratio of drug uptake in midbrain to caudate of anesthetized rhesus monkey at 15 to 20 mCi pretreated with 0.125 mg/kg desipramine by microPET; assay type: ADME, organism-based, Macaca mulatta; parameters: dose 0.125 mg/kg; conditions: in vivo; method in brief: as §1
[13] = molecular target: Sodium-dependent dopamine transporter (Homo sapiens, UniProt Q01959); assay: Displacement of [125I]RTI-55 from human DAT receptor expressed in canine kidney cells; assay type: cell-based
Sequence of Sodium-dependent dopamine transporter (Q01959 whole entry): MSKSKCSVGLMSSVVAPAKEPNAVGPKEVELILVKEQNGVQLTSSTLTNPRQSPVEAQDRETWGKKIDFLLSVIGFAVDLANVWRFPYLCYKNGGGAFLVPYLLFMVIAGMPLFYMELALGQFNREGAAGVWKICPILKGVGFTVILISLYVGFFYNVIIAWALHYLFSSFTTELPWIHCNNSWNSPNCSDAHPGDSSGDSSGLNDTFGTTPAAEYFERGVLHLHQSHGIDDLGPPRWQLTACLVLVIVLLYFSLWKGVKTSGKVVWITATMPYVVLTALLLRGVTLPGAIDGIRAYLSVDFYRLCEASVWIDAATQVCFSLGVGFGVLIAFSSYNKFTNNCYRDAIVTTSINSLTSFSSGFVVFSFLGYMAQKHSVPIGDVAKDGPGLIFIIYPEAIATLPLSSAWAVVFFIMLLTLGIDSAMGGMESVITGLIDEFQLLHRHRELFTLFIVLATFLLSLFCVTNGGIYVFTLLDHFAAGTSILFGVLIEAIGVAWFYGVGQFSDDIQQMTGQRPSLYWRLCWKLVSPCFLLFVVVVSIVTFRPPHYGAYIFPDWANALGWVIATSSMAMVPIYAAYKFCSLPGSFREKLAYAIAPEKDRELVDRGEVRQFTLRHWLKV
Method in brief: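 Competition binding against [¹²⁵I]RTI-55 in canine kidney cells stably transfected with human DAT. Ki in nM, geometric mean ± SD of at least three separate experiments, each run in triplicate.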

Homo sapiens [14] = organism: Homo sapiens; assay: Selectivity for human NET over human SERT
Method in brief: (§5)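 Competition binding in stably transfected cells expressing human transporters: NET vs [3H]nisoxetine and SERT vs [3H]citalopram in HEK-293 cells; DAT vs [125I]RTI-55 in canine kidney cells. Ki as geometric mean of at least three experiments in triplicate; selectivity as ratio of SERT or DAT Ki to NET Ki.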

[15] = Lipophilicity, log P at pH 7.4; assay type: physicochemical; conditions: buffer
Method in brief: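 Radiotracer (~5–10 μCi) in 2 mL 1-octanol plus 2 mL 0.02 M sodium phosphate buffer, pH 7.4. Vortexed 10 min at room temperature, centrifuged 5 min. 0.5 mL of each layer gamma-counted and decay corrected. log P = log(octanol counts/buffer counts), done three times and averaged.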

[16] = molecular target: Sodium-dependent noradrenaline transporter (Homo sapiens, UniProt P23975); assay: Displacement of [3H]nisoxetine from human NET receptor expressed in HEK293 cells; assay type: cell-based
Sequence of Sodium-dependent noradrenaline transporter (P23975 whole entry): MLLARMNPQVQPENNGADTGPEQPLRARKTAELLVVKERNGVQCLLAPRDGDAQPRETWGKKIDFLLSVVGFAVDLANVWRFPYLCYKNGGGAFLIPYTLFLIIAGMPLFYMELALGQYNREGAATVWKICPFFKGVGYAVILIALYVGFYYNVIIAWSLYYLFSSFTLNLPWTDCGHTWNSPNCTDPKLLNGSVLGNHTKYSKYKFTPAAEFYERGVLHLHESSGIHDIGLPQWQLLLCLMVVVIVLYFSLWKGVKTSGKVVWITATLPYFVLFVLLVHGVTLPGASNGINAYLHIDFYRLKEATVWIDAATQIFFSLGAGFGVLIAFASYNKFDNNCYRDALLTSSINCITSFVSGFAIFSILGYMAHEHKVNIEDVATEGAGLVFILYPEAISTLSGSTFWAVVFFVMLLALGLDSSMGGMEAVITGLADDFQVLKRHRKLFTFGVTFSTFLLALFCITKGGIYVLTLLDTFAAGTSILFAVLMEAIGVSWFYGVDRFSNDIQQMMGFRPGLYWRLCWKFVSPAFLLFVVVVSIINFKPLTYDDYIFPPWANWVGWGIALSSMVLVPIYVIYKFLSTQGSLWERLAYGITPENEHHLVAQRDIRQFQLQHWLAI

[17] = molecular target: Sodium-dependent serotonin transporter (Homo sapiens, UniProt P31645); assay: Displacement of [3H]citalopram from human SERT receptor expressed in HEK293 cells; assay type: cell-based
Sequence of Sodium-dependent serotonin transporter (P31645 whole entry): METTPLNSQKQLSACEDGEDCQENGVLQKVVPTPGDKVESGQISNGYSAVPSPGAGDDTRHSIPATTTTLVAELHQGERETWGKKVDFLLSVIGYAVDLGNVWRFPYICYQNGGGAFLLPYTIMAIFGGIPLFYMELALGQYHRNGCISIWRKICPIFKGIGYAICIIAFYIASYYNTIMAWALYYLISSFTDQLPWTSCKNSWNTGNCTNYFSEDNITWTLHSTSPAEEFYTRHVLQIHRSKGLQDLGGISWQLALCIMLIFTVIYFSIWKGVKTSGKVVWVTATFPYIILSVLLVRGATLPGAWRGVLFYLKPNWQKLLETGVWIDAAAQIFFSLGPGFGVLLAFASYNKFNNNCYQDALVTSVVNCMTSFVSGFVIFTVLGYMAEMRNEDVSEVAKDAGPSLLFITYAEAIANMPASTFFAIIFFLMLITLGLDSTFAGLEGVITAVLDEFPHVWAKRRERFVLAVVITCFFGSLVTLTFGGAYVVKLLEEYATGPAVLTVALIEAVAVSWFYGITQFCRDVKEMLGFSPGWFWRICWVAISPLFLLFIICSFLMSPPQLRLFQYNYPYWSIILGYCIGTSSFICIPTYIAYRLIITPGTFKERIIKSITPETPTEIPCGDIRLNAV
Method in brief: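 Competition binding against [³H]citalopram in HEK-293 cells stably transfected with human SERT. Ki in nM, geometric mean ± SD of at least three separate experiments, each run in triplicate.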

Homo sapiens [18] = organism: Homo sapiens; assay: Selectivity for human NET over human DAT; method in brief: as §5

Ratio [1]	Ratio [2]	Ratio [3]	Ratio [4]	Ratio [5]	Ratio [6]	Ratio [7]	Ratio [8]	Ratio [9]	Ratio [10]	Ratio [11]	Ratio [12]	SMILES	Ki [13] [nM]	Ratio Ki (Homo sapiens [14])	logD [15]	Ki [16] [nM]	Ki [17] [nM]	Ratio Ki (Homo sapiens [18])
1.02	1.33	0.81	1	1.27	1.34	0.98	1	0.95	1.05	1.15	1.09	[11CH3]c1ccccc1S[C@@H](c1ccccc1)[C@@H]1CNCCO1	–	–	–	–	–	–
–	–	–	–	–	–	–	–	–	–	–	–	COc1ccccc1O[C@@H](c1ccccc1)[C@@H]1CNCCO1	> 2000	195	–	–	–	–
–	–	–	–	–	–	–	–	–	–	–	–	FCCc1ccccc1O[C@@H](c1ccccc1)[C@@H]1CNCCO1	> 6000	137	2	3.14	430	> 2000
–	–	–	–	–	–	–	–	–	–	–	–	Cc1ccccc1O[C@@H](c1ccccc1)[C@@H]1CNCCO1	327	92	2.04	1.02	93	321
